Consider 23 compounds from PubChem BioAssay AID2369 (The Scripps Research Institute Molecular Screening Center, 2010).

The source made the active and inactive calls. The rule behind the calls is not given here.

For this assay, the target named is Protein phosphatase methylesterase 1 (Mus musculus) (UniProt Q8BVQ5). The experiment in a line: endogenous mouse PME-1 inhibition by ABPP, late-stage follow-up, orthogonal assay for PME-1 inhibitor project, cell lysate, mouse brain cytosol, FP-rhodamine, in-gel fluorescence (AID 2369). As to conditions: band fluorescence, at 20 µM, active compounds read high. An outline of the steps: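 Test system: native PME-1, mouse brain cytosol. Timing: compound pre-incubation 30 min at 25 °C, probe labeling 45 min. Technique: gel fluorescence scan.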
Protein phosphatase methylesterase 1 (Mus musculus), sequence (Q8BVQ5 whole entry, looked up): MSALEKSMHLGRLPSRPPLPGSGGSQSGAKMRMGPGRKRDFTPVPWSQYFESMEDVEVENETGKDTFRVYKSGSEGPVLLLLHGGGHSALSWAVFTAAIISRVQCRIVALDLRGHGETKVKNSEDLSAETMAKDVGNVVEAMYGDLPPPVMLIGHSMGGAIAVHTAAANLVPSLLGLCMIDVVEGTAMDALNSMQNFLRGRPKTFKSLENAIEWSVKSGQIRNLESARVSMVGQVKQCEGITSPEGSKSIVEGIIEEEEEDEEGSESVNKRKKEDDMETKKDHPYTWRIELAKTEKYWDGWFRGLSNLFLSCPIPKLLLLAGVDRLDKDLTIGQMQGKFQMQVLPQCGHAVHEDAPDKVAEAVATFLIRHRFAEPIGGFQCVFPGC
As usually defined, the inhibition is the relative decrease from the control value, in per cent. For the compound `COC(=O)c1[nH]c2ccccc2c1/C=C(\C#N)S(C)(=O)=O`, the inhibition was 0% (inactive).
In the case of `N#C/C(=C\c1cccn1-c1ccc(Cl)cc1)S(=O)(=O)c1ccccc1`, the inhibition is 0% (inactive).
As for `N#C/C(=C\c1cccn1S(=O)(=O)c1cccc(C#N)c1)S(=O)(=O)c1ccc(Br)cc1`, the figure is 70%; as for `Cc1cc(C)n(-c2ccc(-n3cccc3/C=C(\C#N)S(C)(=O)=O)cc2)n1`, 0% (inactive); as for `N#C/C(=C\c1cccn1S(=O)(=O)c1cccc([N+](=O)[O-])c1)S(=O)(=O)c1ccc(F)cc1`, 90%.
In the case of `CS(=O)(=O)/C(C#N)=C\c1ccc(-n2cc(/C=C(/C#N)S(C)(=O)=O)c3ccccc32)cc1`, the inhibition was 0% (inactive).
Under `N#C/C(=C\c1cccn1S(=O)(=O)c1cccc(Cl)c1)S(=O)(=O)c1ccc(F)cc1` stands 80%; under `N#C/C(=C\c1cccn1S(=O)(=O)c1cccc(C#N)c1)S(=O)(=O)c1ccc(Cl)cc1`, 85%.
`Cc1ccc(-n2cccc2/C=C(\C#N)S(C)(=O)=O)c([N+](=O)[O-])c1`: the inhibition is 0% (inactive).
Consider `CS(=O)(=O)/C(C#N)=C/c1cccn1-c1ccc(OC(F)(F)F)cc1`, for which the inhibition was 0% (inactive).
Under `N#C/C(=C\c1cccn1-c1ccc(OC(F)(F)F)cc1)S(=O)(=O)c1ccccc1` stands 0% (inactive).
Consider `N#C/C(=C\c1cccn1-c1cc(Cl)cc(Cl)c1)S(=O)(=O)c1ccccc1`, for which the inhibition was 0% (inactive).
For `Cc1ccc(-c2nc3sccn3c2/C=C(\C#N)S(C)(=O)=O)cc1`, the inhibition was 0% (inactive).
Under `CCSc1ncc(/C=C(/C#N)S(C)(=O)=O)n1C` stands 0% (inactive); under `CS(=O)(=O)/C(C#N)=C/c1cccn1-c1ccc(C(F)(F)F)cc1`, 0% (inactive); under `N#C/C(=C\c1cccn1S(=O)(=O)c1cccc(OC(F)(F)F)c1)S(=O)(=O)c1ccc(F)cc1`, 75%.
For the compound `COc1ccc2[nH]c(/C=C(\C#N)S(C)(=O)=O)cc2c1`, the inhibition is 0% (inactive).
As for `COc1cccc(S(=O)(=O)n2cccc2/C=C(\C#N)S(=O)(=O)c2ccc(F)cc2)c1`, the figure is 60% (inactive); as for `CS(=O)(=O)/C(C#N)=C\c1cnc(S(=O)(=O)c2ccccc2)s1`, 0% (inactive); as for `N#C/C(=C\c1cccn1S(=O)(=O)c1cccc(C(=O)O)c1)S(=O)(=O)c1ccc(F)cc1`, 60% (inactive).
Under `Cc1cc(C)c(/C=C(\C#N)S(=O)(=O)c2ccccc2)[nH]1` stands 0% (inactive); under `CS(=O)(=O)/C(C#N)=C/c1cn(Cc2cnc(Cl)s2)c2ccccc12`, 0% (inactive); under `Cc1cc(C)n(-c2ccc(-n3cccc3/C=C(/C#N)S(=O)(=O)c3ccccc3)cc2)n1`, 0% (inactive).
